High-throughput results (PubChem BioAssay)
PAFAH1B3 inh = blocks human PAF acetylhydrolase 1B catalytic subunit 3; recombinant PAFAH1B3, FP-rhodamine probe, fluorescence polarization; inhibition, % at 3.39 µM; 0.28% of 340,000 active; AID 492972;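 active means inhibition above the screen-wide average of all tested compounds plus 3 SD, cut at about 25% in these data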;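 further: 0% = enzyme with DMSO only and 100% = wells lacking PAFAH1B3 protein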
pPAFAH FP inh = pPAFAH (human) enzyme inhibition. recombinant pPAFAH, FP-rhodamine probe fluorescence polarization. inhibition, % at 3.39 µM. 1.5% of 330,000 active;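 active means inhibition above the mean inhibition across the screen plus 3 SD, cut at about 25% in these data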;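 further: inhibitors block binding of the rhodamine activity-based probe so polarization drops; 0% = enzyme with DMSO and 100% = wells lacking pPAFAH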
Target sequence (Q13093 whole entry, looked up): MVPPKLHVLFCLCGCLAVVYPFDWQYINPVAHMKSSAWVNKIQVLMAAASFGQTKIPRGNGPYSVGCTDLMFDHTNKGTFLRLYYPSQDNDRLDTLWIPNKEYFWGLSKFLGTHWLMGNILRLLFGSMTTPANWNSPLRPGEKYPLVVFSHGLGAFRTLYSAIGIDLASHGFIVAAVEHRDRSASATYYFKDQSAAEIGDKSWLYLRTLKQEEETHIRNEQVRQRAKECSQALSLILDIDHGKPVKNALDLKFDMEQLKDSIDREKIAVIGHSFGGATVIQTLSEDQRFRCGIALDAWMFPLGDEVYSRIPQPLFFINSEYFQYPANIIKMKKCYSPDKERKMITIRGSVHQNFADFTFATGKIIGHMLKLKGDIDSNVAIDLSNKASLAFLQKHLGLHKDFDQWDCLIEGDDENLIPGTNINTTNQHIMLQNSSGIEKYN
IMP-1 inh = inhibitors of Pseudomonas aeruginosa IMP-1 metallo-beta-lactamase; purified IMP-1, nitrocefin hydrolysis, epi-absorbance fluorescence; inhibition, % at 5.6 µM; 0.45% of 290,000 active;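 active means inhibition above the mean plus 3 SD of all compounds in the same screening run, cut at about 4.5% in these data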;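 further: 0% = IMP-1 with DMSO and 100% = DMSO wells lacking enzyme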
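Test system: recombinant IMP-1 enzyme, purified / Medium: HEPES buffer pH 7.1 with ZnSO4 and Brij 35 / Doses: single dose, 5.6 µM / Times: 25 °C, 15 min preincubation, 25 min reaction / Detection: Epi-absorbance via hydrolysed-nitrocefin quenching of white-plate fluorescence, 480/530 nm, EDTA stop / Evaluation: percent inhibition from optical density relative to buffer-blank wells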
VIM-2 inh = inhibitors of Pseudomonas aeruginosa VIM-2 metallo-beta-lactamase; 0.89% of 290,000 active; purified VIM-2, nitrocefin hydrolysis, epi-absorbance fluorescence; inhibition, % at 5.6 µM;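 active means inhibition above the mean of all tested compounds plus 3 SD, cutoff set per screening run, cut at about 7.5% in these data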;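 further: red hydrolysis product quenches plate fluorescence so inhibitors raise well fluorescence; 0% = enzyme with DMSO and 100% = DMSO without enzyme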
PAFAH2 FP inh = inhibitors of human PAFAH2; recombinant PAFAH2, FP-rhodamine activity probe, fluorescence polarization; inhibition, % at 3.39 µM; 0.99% of 340,000 active;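 active means inhibition above the mean over all tested compounds plus 3 SD, cut at about 30% in these data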;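 further: inhibitors block probe labeling of enzyme so polarization drops; 0% = enzyme with DMSO and 100% = wells lacking PAFAH2 protein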
PAFAH1B2 inh = inhibitors of human PAFAH1B2. recombinant PAFAH1B2, FP-rhodamine activity probe, fluorescence polarization. 1.2% of 340,000 active. inhibition, % at 3.39 µM. P68402;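 active means inhibition above the mean of all tested compounds plus 3 SD, cut at about 24% in these data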;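 further: 0% = enzyme with DMSO and 100% = wells lacking PAFAH1B2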
* = called active by the depositor; · = no result shown. An excerpt weighted towards active compounds, which were near 3.6% of everything screened.

SMILES	PAFAH1B3 inh	pPAFAH FP inh	IMP-1 inh	VIM-2 inh	PAFAH2 FP inh	PAFAH1B2 inh
Cc1cc(C)c2cc(C(=O)N3CCC(C(=O)c4ccc(F)cc4)CC3)[nH]c2c1	7	8	4.5*	1	11	4
CCCc1nc2oc3c(NCCCN(C)C)ncnc3c2c2c1CCCC2	·	1	-4	12*	·	·
O=C(CSc1nc(O)c(C2CCCCC2)c(=O)[nH]1)Nc1ccc(F)cc1	-7	-1	-2	-1	5	7
O=C(COc1ccc2c3c(c(=O)oc2c1)CCCC3)NCCCN1CCOCC1	5	2	-1	11*	5	-4
O=C(COC(=O)c1cccc(S(=O)(=O)NCc2ccccc2)c1)Nc1ccccc1OC(F)F	6	32*	-3	-1	43*	10
Nc1cccc(C(=O)OCC(=O)Nc2cccc3c2C(=O)c2ccccc2C3=O)c1	0	0	-2	0	8	5
COc1ccc(CCNC(=O)C(NS(=O)(=O)c2cccc3nsnc23)C(C)C)cc1OC (configuration not stated)	5	7	0	-3	5	1
Cc1cc(NC(=O)NC(=O)c2ccccc2NC(=O)C(C)N)ccc1Oc1ncc(Br)cn1 (configuration not stated)	4	·	·	·	0	1
N#Cc1nc(-c2ccc(OCc3ccc(Cl)cc3)cc2)oc1NCCCn1ccnc1	2	-3	-4	-5	2	13
CCOC(=O)c1cnc2c(OC)cccc2c1NCc1cccnc1	7	-4	-5	11*	-5	-3
COC(=O)CCSc1cc(NCCOC(C)=O)c([N+](=O)[O-])c2nonc12	-9	3	-3	1	2	4
CC(=O)N1CC(C)Sc2ccc(S(=O)(=O)NCCc3cccc(C)c3)cc21 (configuration not stated)	-3	9	-2	-1	5	0
O=C1N[C@H](Cc2ccccc2)COC(=O)[C@H](Cc2ccc(F)cc2)CC/C=C/C[C@@H]1CC(=O)N(CCO)Cc1ccccc1	5	6	·	·	5	10
CCCN1C(=O)/C(=C2\SC(N3CCCCC3)=NC2=O)c2ccccc21	6	4	-2	-2	10	5
CCOC(=O)c1ccccc1N/C=C1\CCCC1=O	0	4	-2	12*	6	5
COc1ccc(C(CNS(=O)(=O)c2ccc(NC(C)=O)c(OC)c2)N2CCCCC2)cc1 (configuration not stated)	3	-5	·	·	-1	7
O=C(Cn1cnc2c(oc3nc4c(cc32)CCCC4)c1=O)Nc1cccc(Cl)c1	-1	6	-3	-6	-3	2
Cc1ccc(S(=O)(=O)N2CCOCC2)cc1NC(=O)COC(=O)CNC(=O)c1ccc(Oc2ccccc2)cc1	4	28*	-2	1	4	-2
Cc1c(C)n(-c2ccccc2)c2ncnc(NCCN(C)C)c12	8	2	-4	4	-3	2
COCCn1c(=N)c(S(=O)(=O)c2ccc(F)cc2)cc2c(=O)n3cccc(C)c3nc21	-6	6	-3	8.9*	-6	-1
Cc1ccc(CCNC(=O)C2CCCN(S(=O)(=O)c3cnc[nH]3)C2)cc1 (configuration not stated)	4	-3	4.8*	0	-4	22
Cc1ccc(C(=O)CCC(=O)OCC(=O)NNC(=O)c2ccc([N+](=O)[O-])cc2)cc1	6	15	·	·	3	1
CCOc1ccc(Nc2cc(C)nc3nc(C)nn23)cc1	0	4	1	8.4*	2	-4
Cc1ccc(S(=O)(=O)N2[C@@H](c3ccccc3)C(C(=O)O)=CC[C@H]2c2cccc(C)c2)cc1	18	2	·	·	6	38*
COc1cc2[nH]c(=O)n(CCCCCC(=O)N3CCN(c4ccccc4)CC3)c(=O)c2cc1OC	3	27*	-2	-4	2	3
O=C(COC(=O)c1ccc([N+](=O)[O-])s1)NC(=O)NCc1ccccc1	30*	14	1	0	40*	8
O=C(OCC(=O)c1ccc[nH]1)c1ccc(Br)cc1	-4	13	·	·	10	5
COc1cccc(/C=N\NC(C)=O)c1OC/C=C/c1ccccc1	9	·	-3	-4	1	5
COc1ccc(CCN(C)S(=O)(=O)c2cn(C)c(=O)n(C)c2=O)cc1OC	11	-5	·	·	-2	-4
CCOc1ncccc1C(=O)NNC(=O)c1ccccc1-n1cccc1	7	-2	-3	-4	1	-6
